In paper PMC3461514 (The Journal of Cell Biology, 2012):
Numbering of substitutions follows the chain as printed. Numbers in names are those of the source. One block for each molecule: values may come before it.

Key:
Rap1 = target: T1, Rap1 (Homo sapiens, UniProt P62834, G12V); assay: Pull-down of HA-Rap1V12 from HEK293 cell lysates by GST-KRIT1 F123 variants; assay type: binding
T1 sequence (P62834 1-184 G12V): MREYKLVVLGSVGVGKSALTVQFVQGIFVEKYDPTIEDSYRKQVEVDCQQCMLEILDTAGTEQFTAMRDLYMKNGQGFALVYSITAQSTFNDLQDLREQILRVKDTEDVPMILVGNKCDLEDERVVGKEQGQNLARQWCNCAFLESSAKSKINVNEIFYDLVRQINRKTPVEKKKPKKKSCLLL
Summary of the method: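 HEK293 cells were transfected (Lipofectamine Plus) with HA-Rap1A(G12V) cDNA, then lysed after 24 h in cold 50 mM Tris-HCl pH 7.4, 150 mM NaCl, 0.5% NP-40, 5 mM MgCl2 plus protease inhibitors. Bead-immobilized GST-KRIT1 FERM variants (WT or L717,721A; 10 µg) were incubated with 350 µg clarified lysate overnight at 4°C. Beads were washed, run on 4–20% SDS-PAGE and immunoblotted with monoclonal anti-HA (1:4,000).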

HEG1-C19 peptide = HEG1-C19 peptide (Homo sapiens, UniProt Q9ULI3); assay: Affinity chromatography of KRIT1 FERM variants on HEG1-C19 peptide matrix; assay type: binding; conditions: GFP-KRIT1 FERM from HEK293 cell lysates
Summary of the method: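 Pull-down: human HEG1 C19 cytoplasmic tail model protein (His6, N-terminal in vivo biotinylation tag, E. coli-expressed) immobilized on beads; 10 µg added to 350 µg clarified lysate of HEK293 transfected 24 h with GFP-KRIT1 FERM WT or L717,721A; lysis in 50 mM Tris-HCl pH 7.4, 150 mM NaCl, 0.5% NP-40, 5 mM MgCl2 plus protease inhibitors; 4°C overnight; washed, 4–20% SDS-PAGE, anti-GFP immunoblot; three experiments.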

- interaction with Rap1 (Rap1): does not bind to Rap1
B1: GST-KRIT1 F123(R452E) (protein)
chain: EKVRIYRMDGSYRSVELKHGNNTTVQQIMEGMELSQETQQYFTIWICSENLSLQLKPYHKPLQHVRDWPEILAELTNLDPQRETPQLFLRRDVRLPLEVEKQIEDPLAILILFDEARYNLLKGFYTAPDAKLITLASLLLQIVYGNYESKKHKQGFLNEENLKSIVPVTKLKSKAPHWTNRILHEYKNLSTSEGVSKEMHHLQRMFLQNCWEIPTYGAAFFTGQIFTKASPSNHKVIPVYVGVNIKGLHLLNMETKALLISLKYGCFMWQLGDTDTCFQIHSMENKMSFIVHTKQAGLVVKLLMKLNGQLMPTER
modifications: left off: GST, end not stated, kept

- binding to the HEG1-C19 peptide (HEG1-C19 peptide): markedly reduced binding
B2: KRIT1(L717,721A): human KRIT1 Leu717/Leu721 to Ala mutant, used as FERM domain or full-length protein (protein)
chain: B1 chain with E33R, L298A, L302A
modifications: left off: GST, end not stated, kept
